Measured values from ChEMBL document CHEMBL1157616, “Identification of 2-anilino-9-methoxy-5,7-dihydro-6H-pyrimido[5,4-d][1]benzazepin-6-ones as dual PLK1/VEGF-R2 kinase inhibitor chemotypes by structure-based lead generation” (J Med Chem, 2010).
The source made the active and inactive calls.

Columns and labels:
IGROV-1 = assay: Growth inhibition of human IGROV1 cells after 48 hrs by sulforhodamine B assay; format: functional; details: IGROV-1, 48 h
In short: (§1)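 NCI SRB assay with five drug concentrations, top concentration 100 μM, 48 h exposure at 37 °C in RPMI 1640/5% FBS. GI50 is the concentration giving [(Ti−Tz)/(C−Tz)]×100 = 50. Values are means of two independent runs on different dates, each run in duplicate.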

UACC-257 = assay: Growth inhibition of human UACC257 cells after 48 hrs by sulforhodamine B assay; format: functional; details: UACC-257, 48 h; in short: as §1
Insulin receptor [1] = molecular target: T1, Insulin receptor (Homo sapiens, UniProt P06213); assay: Inhibition of INSR assessed as [33Pi] incorporation by microplate scintillation counting in presence of 1 uM ATP
In short: (§2)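 Substrates: Poly(Glu,Tyr)4:1 for VEGFR2; Poly(Glu,Tyr) or Poly(Ala,Glu,Lys,Tyr) for INS-R; RBER-CHKtide or casein for PLK1. Incubated 30 °C, 80 min, stopped with 2% H3PO4. Singlicate; activity referenced to no-enzyme and no-inhibitor controls.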

[2] = molecular target: T2, Vascular endothelial growth factor receptor 2 (Homo sapiens, UniProt P35968); assay: Inhibition of VEGFR2 assessed as [33Pi] incorporation by microplate scintillation counting in presence of 1 uM ATP; in short: as §2
[3] = molecular target: T3, Serine/threonine-protein kinase PLK1 (Homo sapiens, UniProt P53350); assay: Inhibition of PLK1 assessed as [33Pi] incorporation by microplate scintillation counting in presence of 1 uM ATP
CAKI-1 = assay: Growth inhibition of human Caki1 cells after 48 hrs by sulforhodamine B assay; format: functional; details: CAKI-1, 48 h; in short: as §1
[4] = molecular target: T2, Vascular endothelial growth factor receptor 2; assay: Inhibition of VEGFR2 in HUE cells assessed as inhibition of VEGF-induced autophosphorylation treated for 90 mins before VEGF challenge by ELISA; format: cell-based
NCI60 = assay: Antiproliferative activity against human NCI60 cells at 10 uM after 48 hrs by sulforhodamine B assay; format: functional, cell-based
In short: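 NCI 60-cell-line prescreen with compound given once at 10 μM. Cells grown in RPMI 1640 with 5% FBS and 2 mM L-glutamine, plated 24 h before dosing, then exposed 48 h at 37 °C. Fixed with cold TCA, stained with SRB, absorbance read at 515 nm, and percent growth taken relative to time-zero and control wells.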

HUVEC = assay: Inhibition of angiogenesis in HUVEC assessed as inhibition of VEGF-induced sprout growth from cellular spheroids after 24 hrs; format: functional, cell-based; details: Homo sapiens
In short: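 Spheroids of 500 primary HUVEC formed overnight in hanging drops, then embedded in collagen gel. Compound added with VEGF-A at 25 ng/mL final, incubated 37 °C for 24 h, then fixed in 4% paraformaldehyde. Cumulative sprout length measured by image analysis; the mean of 10 random spheroids counts as one data point. IC50 from curve fitting.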

[5] = molecular target: T3, Serine/threonine-protein kinase PLK1; assay: Inhibition of PLK1 assessed as [33Pi] incorporation at 10 uM by microplate scintillation counting in presence of 1 uM ATP; in short: as §2
[6] = molecular target: T2, Vascular endothelial growth factor receptor 2; assay: Inhibition of VEGFR2 assessed as [33Pi] incorporation at 10 uM by microplate scintillation counting in presence of 1 uM ATP; in short: as §2
Insulin receptor [7] = molecular target: T1, Insulin receptor; assay: Inhibition of INSR assessed as [33Pi] incorporation at 10 uM by microplate scintillation counting in presence of 1 uM ATP; in short: as §2
[8] = molecular target: T2, Vascular endothelial growth factor receptor 2; details: HUE, 10 uM

T3 sequence (P53350 whole entry): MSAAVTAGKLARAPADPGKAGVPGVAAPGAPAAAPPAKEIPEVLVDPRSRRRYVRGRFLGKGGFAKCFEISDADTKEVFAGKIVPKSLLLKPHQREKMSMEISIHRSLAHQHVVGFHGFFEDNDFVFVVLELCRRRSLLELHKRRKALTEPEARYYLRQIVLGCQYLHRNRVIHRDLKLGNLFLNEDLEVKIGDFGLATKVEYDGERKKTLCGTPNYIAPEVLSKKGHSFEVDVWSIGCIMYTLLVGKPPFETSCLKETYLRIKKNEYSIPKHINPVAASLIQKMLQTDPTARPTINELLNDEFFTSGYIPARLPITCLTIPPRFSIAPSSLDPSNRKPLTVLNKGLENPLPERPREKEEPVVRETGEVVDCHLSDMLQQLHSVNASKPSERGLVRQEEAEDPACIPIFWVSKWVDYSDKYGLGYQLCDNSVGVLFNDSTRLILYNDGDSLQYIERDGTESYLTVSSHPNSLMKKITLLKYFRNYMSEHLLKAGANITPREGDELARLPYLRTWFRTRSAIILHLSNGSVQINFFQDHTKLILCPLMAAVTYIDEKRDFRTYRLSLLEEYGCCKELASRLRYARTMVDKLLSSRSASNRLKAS
T1 sequence (P06213 28-758 limits assumed): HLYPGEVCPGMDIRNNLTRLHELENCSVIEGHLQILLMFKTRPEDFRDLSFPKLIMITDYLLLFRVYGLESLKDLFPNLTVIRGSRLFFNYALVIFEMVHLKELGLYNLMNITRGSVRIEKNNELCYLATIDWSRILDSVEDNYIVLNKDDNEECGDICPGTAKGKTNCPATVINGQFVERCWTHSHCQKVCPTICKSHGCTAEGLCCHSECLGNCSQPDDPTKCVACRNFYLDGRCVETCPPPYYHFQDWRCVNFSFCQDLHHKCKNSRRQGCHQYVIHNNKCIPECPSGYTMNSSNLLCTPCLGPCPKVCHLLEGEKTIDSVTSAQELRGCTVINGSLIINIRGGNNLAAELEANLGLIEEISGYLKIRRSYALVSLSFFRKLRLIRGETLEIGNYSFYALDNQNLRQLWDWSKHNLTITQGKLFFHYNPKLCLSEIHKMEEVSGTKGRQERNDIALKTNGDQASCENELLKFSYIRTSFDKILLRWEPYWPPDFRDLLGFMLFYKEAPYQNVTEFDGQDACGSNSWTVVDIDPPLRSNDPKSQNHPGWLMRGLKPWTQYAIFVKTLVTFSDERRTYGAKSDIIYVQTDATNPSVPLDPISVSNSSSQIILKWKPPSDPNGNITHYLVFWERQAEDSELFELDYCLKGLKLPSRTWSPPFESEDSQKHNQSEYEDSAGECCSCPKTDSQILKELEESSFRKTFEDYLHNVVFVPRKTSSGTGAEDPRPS
T1 sequence (P06213 763-1382 limits assumed): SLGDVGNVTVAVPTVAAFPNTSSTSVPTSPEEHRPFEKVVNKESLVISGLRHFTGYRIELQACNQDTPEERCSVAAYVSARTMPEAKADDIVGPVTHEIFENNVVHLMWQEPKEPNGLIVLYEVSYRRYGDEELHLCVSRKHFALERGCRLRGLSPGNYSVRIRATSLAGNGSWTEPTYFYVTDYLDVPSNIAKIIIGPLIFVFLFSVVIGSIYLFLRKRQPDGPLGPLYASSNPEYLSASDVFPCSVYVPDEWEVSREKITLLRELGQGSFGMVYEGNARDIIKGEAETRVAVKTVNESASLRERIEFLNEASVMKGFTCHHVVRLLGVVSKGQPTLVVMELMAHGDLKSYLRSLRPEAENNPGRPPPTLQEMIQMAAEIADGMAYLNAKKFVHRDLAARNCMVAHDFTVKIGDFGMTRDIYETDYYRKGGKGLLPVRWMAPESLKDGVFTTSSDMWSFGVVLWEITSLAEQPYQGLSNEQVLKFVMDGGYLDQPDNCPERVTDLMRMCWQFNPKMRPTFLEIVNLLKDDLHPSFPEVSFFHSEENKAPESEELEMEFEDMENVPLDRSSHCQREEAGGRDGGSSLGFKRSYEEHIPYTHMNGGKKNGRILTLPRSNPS
T2 sequence (P35968 whole entry): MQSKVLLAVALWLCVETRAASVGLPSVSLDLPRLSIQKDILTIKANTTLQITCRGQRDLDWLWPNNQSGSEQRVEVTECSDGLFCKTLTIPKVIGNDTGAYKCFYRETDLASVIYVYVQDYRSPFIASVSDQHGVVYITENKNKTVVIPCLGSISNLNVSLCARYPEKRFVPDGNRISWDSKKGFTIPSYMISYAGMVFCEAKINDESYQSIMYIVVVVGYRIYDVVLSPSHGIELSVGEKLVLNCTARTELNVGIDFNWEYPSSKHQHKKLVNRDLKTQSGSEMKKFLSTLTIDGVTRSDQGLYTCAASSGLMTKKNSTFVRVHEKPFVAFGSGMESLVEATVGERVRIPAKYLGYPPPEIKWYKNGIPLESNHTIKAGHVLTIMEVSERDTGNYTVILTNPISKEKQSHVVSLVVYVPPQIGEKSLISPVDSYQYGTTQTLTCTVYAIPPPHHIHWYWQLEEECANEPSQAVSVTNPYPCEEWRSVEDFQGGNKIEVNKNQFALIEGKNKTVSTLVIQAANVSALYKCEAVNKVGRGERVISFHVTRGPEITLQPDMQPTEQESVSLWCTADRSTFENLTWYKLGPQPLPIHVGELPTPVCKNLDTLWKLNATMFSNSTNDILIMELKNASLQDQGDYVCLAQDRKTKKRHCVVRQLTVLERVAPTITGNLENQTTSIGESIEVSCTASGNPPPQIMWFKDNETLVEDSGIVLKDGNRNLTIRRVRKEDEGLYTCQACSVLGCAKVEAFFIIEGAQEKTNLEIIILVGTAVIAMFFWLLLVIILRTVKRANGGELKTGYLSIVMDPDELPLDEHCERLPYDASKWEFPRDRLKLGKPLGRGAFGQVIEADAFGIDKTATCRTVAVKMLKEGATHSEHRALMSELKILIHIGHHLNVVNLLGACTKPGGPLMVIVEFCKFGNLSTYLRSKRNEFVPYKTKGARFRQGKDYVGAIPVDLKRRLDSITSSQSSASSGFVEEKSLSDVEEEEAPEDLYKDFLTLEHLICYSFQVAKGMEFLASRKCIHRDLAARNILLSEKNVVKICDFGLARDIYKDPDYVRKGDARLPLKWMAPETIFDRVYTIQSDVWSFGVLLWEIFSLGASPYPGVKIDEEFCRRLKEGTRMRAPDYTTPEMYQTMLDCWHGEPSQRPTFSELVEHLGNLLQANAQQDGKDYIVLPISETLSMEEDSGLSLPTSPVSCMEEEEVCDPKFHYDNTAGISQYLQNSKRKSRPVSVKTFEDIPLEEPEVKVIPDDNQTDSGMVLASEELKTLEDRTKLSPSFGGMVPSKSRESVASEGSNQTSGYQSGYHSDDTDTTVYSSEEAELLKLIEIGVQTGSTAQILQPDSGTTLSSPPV

SMILES	GI50 (IGROV-1) [nM]	GI50 (UACC-257) [nM]	IC50 (Insulin receptor [1]) [nM]	IC50 [2] [nM]	IC50 [3] [nM]	GI50 (CAKI-1) [nM]	IC50 [4] [nM]	Activity (NCI60)	IC50 (HUVEC) [nM]	inhibition [5] [%]	inhibition [6] [%]	inhibition (Insulin receptor [7]) [%]	inhibition [8]
CCOc1ccc(Nc2ncc3c(n2)-c2cnccc2NC(=O)C3)cc1	400	> 100000	> 100000	99	1700	160	18600	Active					
O=C1Cc2cnc(Nc3ccc(O)cc3)nc2-c2ccccc2N1	3000	> 100000	> 100000	80	> 100000	2600		Active					
CCOc1ccc(Nc2ncc3c(n2)-c2ccc(OC)cc2NC(=O)C3)cc1	230	55000	> 100000	52	7300	390	290	Active	1100				
COc1ccc(Nc2ncc3c(n2)-c2ccccc2NC(=O)C3)cc1O	250	19000	24000	73	5700	150	2400	Active					
COc1ccc(Nc2ncc3c(n2)-c2ccccc2NC(=O)C3)cc1	410	61000	99000	95	47000	510		Active					
O=C1Cc2cnc(Nc3ccc(I)cc3)nc2-c2ccccc2N1			> 100000	400	15000			Active					
COc1ccc2c(c1)NC(=O)Cc1cnc(Nc3ccc(OC)c(O)c3)nc1-2			> 100000	18	140			Active					
O=C1Cc2cnc(Nc3ccc(O)c(Cl)c3)nc2-c2ccccc2N1		39000	84000	35	9300	4700	9600	Active					
COc1ccc(Nc2ncc3c(n2)-c2ncccc2NC(=O)C3)cc1			> 100000	1500	> 100000			Active					
O=C1Cc2cnc(Nc3cccc(O)c3)nc2-c2ncccc2N1			> 100000	2600	> 100000			Active					
COc1ccc2c(c1)NC(=O)Cc1cnc(Nc3cccc(O)c3)nc1-2			> 100000	15	840			Active					
COc1ccc2c(c1)NC(=O)Cc1cc3c(=O)n(C)c(=O)n(C)c3nc1-2			> 100000	> 100000	> 100000			Active					
Cc1cc(O)ccc1Nc1ncc2c(n1)-c1ccccc1NC(=O)C2			> 100000	1200	20000			Active					
CCOc1ccc(Nc2ncc3c(n2)-c2ccccc2NC(=O)C3)cc1	380	27000	> 100000	130	> 100000	750		Active					
O=C1Cc2cnc(Nc3ccc(Br)cc3)nc2-c2ccccc2N1			> 100000	290	> 100000			Active					
O=C1Cc2cnc(Nc3cccc(O)c3)nc2-c2ccccc2N1			> 100000	51	19000		1600	Active					
O=C1Cc2cc3c(=O)[nH]c(=O)[nH]c3nc2-c2ccccc2N1			> 100000	> 100000	> 100000			Active					
O=C1Cc2cnc3ccnn3c2-c2ncccc2N1			> 100000	87000	> 100000			Active					
O=C1Cc2cnc(Nc3ccc(Cl)cc3)nc2-c2ccccc2N1			> 100000	190	> 100000			Active					
COc1ccc2c(c1)NC(=O)Cc1cnc(Nc3ccc(O)c(Cl)c3)nc1-2			> 100000	11	360		430	Active	1200				
O=C1Cc2cnc3cc(-c4ccccc4)nn3c2-c2ccccc2N1			> 100000	630	> 100000			Active					
O=C1Cc2cnc3ncnn3c2-c2ccccc2N1								Active		< 30	< 30	< 30	
COc1ccc2c(c1)NC(=O)Cc1cnc(Nc3ccc(O)cc3)nc1-2			> 100000	28	750			Active					
O=C1Cc2cnc(Nc3ccccc3O)nc2-c2ccccc2N1			> 100000	530	14000			Active					
O=C1Cc2cnc(Nc3ccccc3Cl)nc2-c2ccccc2N1			> 100000	6100	73000			Active					
O=C1Cc2cnc(Nc3ccc(O)c(Cl)c3)nc2-c2cnccc2N1			> 100000	87	1400			Active					inactive
